≈ marks a conversion by molar mass, not a printed value. Numbered stars: 1 amine (or outer) side, 2 acyl side, 3 side chain; on linkers, the order of the positions; unused ones are H or OH. Bridge positions count the residues as written; N and C are the ends. Square brackets hold non-standard residues; d marks the D form. Peptide text beside a SMILES is read from it. Gln(3R-OH) = NC(=O)C[C@@H](O)[C@H](N)C(=O)O; X1 = CCCCCCCCCCCCC[C@H](CC(=O)[*:1])O[*:2]; Pro(3S-OH) = O=C(O)[C@H]1NCC[C@@H]1O; d(aThr) = C[C@@H](O)[C@@H](N)C(=O)O; Hyp = O=C(O)[C@@H]1C[C@@H](O)CN1; Orn = NCCC[C@H](N)C(=O)O
Columns and labels:
[1] = test system: Meyerozyma guilliermondii; experiment: In vitro antifungal activity against Candida guilliermondii FP587 by agar dilution method using Sabouraud Dextrose agar.; type: functional
In short: (§1)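 Agar dilution on Sabouraud Dextrose agar. MIC taken as the lowest concentration that inhibits visible growth.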

Mus musculus [2] = species on record: Mus musculus; experiment: Ability to hemolyze ICR mouse RBCs at 1 mg/mL using microtiter red blood cell hemolysis assay.
Candida parapsilosis = experiment: In vitro antifungal activity against Candida parapsilosis 15001 by agar dilution method using Sabouraud Dextrose agar.; type: functional; details: Lodderomyces parapsilosis; in short: as §1
Candida albicans [3] = experiment: In vitro antifungal activity against Candida albicans FP579 by agar dilution method using Sabouraud Dextrose agar.; type: functional; in short: as §1
Candida tropicalis = experiment: In vitro antifungal activity against Candida tropicalis 8001 by agar dilution method using Sabouraud Dextrose agar.; type: functional; in short: as §1
Candida albicans [4] = experiment: In vitro Antifungal activity against Candida albicans FP633 by agar dilution method using Sabouraud Dextrose agar.; type: functional; in short: as §1
Mus musculus [5] = experiment: Compound was evaluated in vivo for antifungal activity and efficacy in disseminated murine candidiasis was determined; type: functional
Candida albicans [6] = experiment: Compound was evaluated in vivo for antifungal activity and efficacy in disseminated murine candidiasis caused by candida albicans FP633; type: functional
Candida albicans [7] = experiment: In vitro antifungal activity against Candida albicans FP633 by agar dilution method using Sabouraud Dextrose agar; type: functional; in short: as §1
[8] = Candida tropicalis, read-out: MIC

MIC [1] [µg/mL] | MIC (Candida parapsilosis) [µg/mL] | MIC (Candida albicans [3]) [µg/mL] | MIC (Candida tropicalis) [µg/mL] | MIC (Candida tropicalis; [8]) [µg/mL] | MIC (Candida albicans [4]) [µg/mL] | MIC (Candida albicans [7]) [µg/mL] | Structure (SMILES) | Hemolytic activity (Mus musculus [2]) [%] | ED50 (Mus musculus [5]) [mg/kg] | ED50 (Candida albicans [6]) [mg/kg]
0.78 (≈ 0.49 µM) | 1.56 (≈ 0.98 µM) | 0.78 (≈ 0.49 µM) | 1.56 (≈ 0.98 µM) | 1.56 (≈ 0.98 µM) | 0.39 (≈ 0.245 µM) | – | CCCCCCCCCCCCC[C@H](CC(=O)N[C@@H](C(=O)N[C@H](C)C(=O)N[C@@H](Cc1ccc(O)cc1)C(=O)N[C@H](C(=O)N1C[C@H](O)C[C@H]1C(=O)N[C@@H](C(=O)N[C@H](C(=O)N1CC[C@H](O)[C@H]1C(=O)N[C@H](C(=O)NCC(=O)N[C@@H](C(N)=O)[C@@H](C)O)[C@H](O)CC(N)=O)[C@@H](C)O)[C@@H](C)O)C(C)C)[C@@H](C)O)OC(=O)[C@@H](C)CCCNC(C)=O | 5 | – | –
0.78 (≈ 0.482 µM) | 0.78 (≈ 0.482 µM) | 1.56 (≈ 0.963 µM) | 1.56 (≈ 0.963 µM) | 1.56 (≈ 0.963 µM) | 0.78 (≈ 0.482 µM) | – | CCCCCCCCCCCCC[C@@H]1CC(=O)N[C@@H]([C@@H](C)O)C(=O)N[C@H](C)C(=O)N[C@@H](Cc2ccc(O)c(NC(=O)CCN)c2)C(=O)N[C@@H](C(C)C)C(=O)N2C[C@H](O)C[C@H]2C(=O)N[C@@H]([C@@H](C)O)C(=O)N[C@@H]([C@@H](C)O)C(=O)N2CC[C@H](O)[C@H]2C(=O)N[C@@H]([C@H](O)CC(N)=O)C(=O)NCC(=O)N[C@@H]([C@@H](C)O)C(=O)N[C@@H](CCCN)C(=O)O1 | 49 | – | –
0.78 (≈ 0.489 µM) | 0.78 (≈ 0.489 µM) | 0.78 (≈ 0.489 µM) | 0.78 (≈ 0.489 µM) | 0.78 (≈ 0.489 µM) | 0.39 (≈ 0.245 µM) | – | CCCCCCCCCCCCC[C@H](CC(=O)N[C@@H](C(=O)N[C@H](C)C(=O)N[C@@H](Cc1ccc(O)c([N+](=O)[O-])c1)C(=O)N[C@H](C(=O)N1C[C@H](O)C[C@H]1C(=O)N[C@@H](C(=O)N[C@H](C(=O)N1CC[C@H](O)[C@H]1C(=O)N[C@H](C(=O)NCC(=O)N[C@@H](C(N)=O)[C@@H](C)O)[C@H](O)CC(N)=O)[C@@H](C)O)[C@@H](C)O)C(C)C)[C@@H](C)O)OC(=O)[C@@H](C)CCCN | 100 | 0.45 | –
0.39 (≈ 0.254 µM) | 0.39 (≈ 0.254 µM) | 0.39 (≈ 0.254 µM) | 0.39 (≈ 0.254 µM) | 0.39 (≈ 0.254 µM) | – | 0.39 (≈ 0.254 µM) | CCCCCCCCCCCCC[C@@H]1CC(=O)N[C@H]([C@@H](C)O)C(=O)N[C@H](C)C(=O)N[C@@H](Cc2ccc(O)cc2)C(=O)N[C@@H](C(C)C)C(=O)N2C[C@H](O)C[C@H]2C(=O)N[C@H]([C@@H](C)O)C(=O)N[C@@H]([C@@H](C)O)C(=O)N2CC[C@H](O)[C@H]2C(=O)N[C@@H]([C@H](O)CC(N)=O)C(=O)NCC(=O)N[C@H]([C@@H](C)O)C(=O)N[C@@H](CCCN)C(=O)O1 [FR-901469] ([d(aThr)][dA]YV[Hyp][d(aThr)]T[Pro(3S-OH)][Gln(3R-OH)]G[d(aThr)][Orn]; linker N-C via X1) | 100 | – | 0.88
